Active and inactive are the calls of the source. No cut-off for these calls is given here.
Tests used:
[1] = target: T1, Serine/threonine-protein kinase D1 (Homo sapiens, UniProt Q15139); experiment: Inhibition of recombinant FLAG-tagged PKD1 (unknown origin) expressed in HEK293T cells using Syntide-2 as substrate measured after 15 mins by ADP-Glo assay
T1 sequence (Q15139 whole entry): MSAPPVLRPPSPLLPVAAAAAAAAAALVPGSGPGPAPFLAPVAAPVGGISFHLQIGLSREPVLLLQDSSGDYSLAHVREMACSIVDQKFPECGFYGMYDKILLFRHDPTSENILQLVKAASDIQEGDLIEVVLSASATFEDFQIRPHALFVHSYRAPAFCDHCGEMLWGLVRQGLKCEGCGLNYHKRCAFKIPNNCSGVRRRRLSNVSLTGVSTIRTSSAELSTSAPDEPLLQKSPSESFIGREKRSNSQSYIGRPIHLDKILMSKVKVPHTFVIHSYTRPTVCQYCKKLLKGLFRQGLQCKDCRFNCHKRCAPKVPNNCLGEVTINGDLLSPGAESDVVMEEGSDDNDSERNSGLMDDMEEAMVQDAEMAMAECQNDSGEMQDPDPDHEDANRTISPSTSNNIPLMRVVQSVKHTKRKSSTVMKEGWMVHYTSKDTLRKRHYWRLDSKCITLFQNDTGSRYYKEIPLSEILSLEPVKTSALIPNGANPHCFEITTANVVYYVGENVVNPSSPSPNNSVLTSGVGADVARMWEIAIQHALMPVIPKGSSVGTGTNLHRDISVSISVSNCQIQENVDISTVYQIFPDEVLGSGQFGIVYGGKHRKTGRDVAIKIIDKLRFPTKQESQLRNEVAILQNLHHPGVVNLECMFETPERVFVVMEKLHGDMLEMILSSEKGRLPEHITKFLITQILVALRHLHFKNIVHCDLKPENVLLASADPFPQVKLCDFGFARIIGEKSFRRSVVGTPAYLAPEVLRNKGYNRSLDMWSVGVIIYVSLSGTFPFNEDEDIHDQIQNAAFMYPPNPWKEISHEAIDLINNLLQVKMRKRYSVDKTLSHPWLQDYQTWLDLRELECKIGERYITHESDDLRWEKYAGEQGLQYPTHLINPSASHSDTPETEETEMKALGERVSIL

HL-60 = experiment: Antiproliferative activity against human HL-60 cells assessed as reduction in cell viability incubated for 72 hrs by IncuCyte live-cell automated imaging analysis; settings: HL-60, 72 h
LN-229 = experiment: Antiproliferative activity against human LN-229 cells assessed as reduction in cell viability incubated for 72 hrs by IncuCyte live-cell automated imaging analysis; settings: LN-229, 72 h
Z-138 = experiment: Antiproliferative activity against human Z138 cells assessed as reduction in cell viability incubated for 72 hrs by IncuCyte live-cell automated imaging analysis; settings: Z-138, 72 h
K562 = experiment: Antiproliferative activity against human K562 cells assessed as reduction in cell viability incubated for 72 hrs by IncuCyte live-cell automated imaging analysis; settings: K562, 72 h
[2] = Antiproliferative activity against human DND41 cells assessed as reduction in cell viability incubated for 72 hrs by IncuCyte live-cell automated imaging analysis; settings: DND41, 72 h
CAPAN-1 = experiment: Antiproliferative activity against human CAPAN-1 cells assessed as reduction in cell viability incubated for 72 hrs by IncuCyte live-cell automated imaging analysis; settings: CAPAN-1, 72 h
[3] = target: T2, Serine/threonine-protein kinase D2 (Homo sapiens, UniProt Q9BZL6); experiment: Inhibition of recombinant FLAG-tagged PKD2 (unknown origin) expressed in HEK293T cells using Syntide-2 as substrate measured after 15 mins by ADP-Glo assay
T2 sequence (Q9BZL6 whole entry): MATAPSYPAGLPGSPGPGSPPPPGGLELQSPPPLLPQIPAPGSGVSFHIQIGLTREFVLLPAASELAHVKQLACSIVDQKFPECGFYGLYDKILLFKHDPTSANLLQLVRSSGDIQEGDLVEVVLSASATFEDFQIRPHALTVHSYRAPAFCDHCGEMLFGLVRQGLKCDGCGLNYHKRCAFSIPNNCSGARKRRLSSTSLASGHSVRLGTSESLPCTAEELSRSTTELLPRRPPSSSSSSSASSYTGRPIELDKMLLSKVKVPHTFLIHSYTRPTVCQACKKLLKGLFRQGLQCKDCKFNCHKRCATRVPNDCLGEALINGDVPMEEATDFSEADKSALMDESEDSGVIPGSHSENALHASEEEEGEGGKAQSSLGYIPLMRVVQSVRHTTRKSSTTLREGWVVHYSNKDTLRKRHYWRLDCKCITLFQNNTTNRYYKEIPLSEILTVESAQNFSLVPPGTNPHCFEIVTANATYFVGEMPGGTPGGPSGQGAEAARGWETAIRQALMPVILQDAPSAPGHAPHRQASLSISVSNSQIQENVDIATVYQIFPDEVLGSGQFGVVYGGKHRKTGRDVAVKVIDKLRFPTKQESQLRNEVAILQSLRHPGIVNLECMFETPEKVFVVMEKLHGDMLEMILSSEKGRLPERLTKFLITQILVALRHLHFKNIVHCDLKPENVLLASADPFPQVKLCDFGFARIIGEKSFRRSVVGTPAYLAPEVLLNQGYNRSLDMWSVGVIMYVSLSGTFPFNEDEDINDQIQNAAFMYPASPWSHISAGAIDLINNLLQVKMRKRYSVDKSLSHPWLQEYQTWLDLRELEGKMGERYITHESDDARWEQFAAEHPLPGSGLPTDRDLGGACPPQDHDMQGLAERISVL

HCT-116 = experiment: Antiproliferative activity against human HCT-116 cells assessed as reduction in cell viability incubated for 72 hrs by IncuCyte live-cell automated imaging analysis; settings: HCT-116, 72 h
[4] = target: T3, Serine/threonine-protein kinase D3 (Homo sapiens, UniProt O94806); experiment: Inhibition of recombinant FLAG-tagged PKD3 (unknown origin) expressed in HEK293T cells using Syntide-2 as substrate measured after 15 mins by ADP-Glo assay
T3 sequence (O94806 whole entry): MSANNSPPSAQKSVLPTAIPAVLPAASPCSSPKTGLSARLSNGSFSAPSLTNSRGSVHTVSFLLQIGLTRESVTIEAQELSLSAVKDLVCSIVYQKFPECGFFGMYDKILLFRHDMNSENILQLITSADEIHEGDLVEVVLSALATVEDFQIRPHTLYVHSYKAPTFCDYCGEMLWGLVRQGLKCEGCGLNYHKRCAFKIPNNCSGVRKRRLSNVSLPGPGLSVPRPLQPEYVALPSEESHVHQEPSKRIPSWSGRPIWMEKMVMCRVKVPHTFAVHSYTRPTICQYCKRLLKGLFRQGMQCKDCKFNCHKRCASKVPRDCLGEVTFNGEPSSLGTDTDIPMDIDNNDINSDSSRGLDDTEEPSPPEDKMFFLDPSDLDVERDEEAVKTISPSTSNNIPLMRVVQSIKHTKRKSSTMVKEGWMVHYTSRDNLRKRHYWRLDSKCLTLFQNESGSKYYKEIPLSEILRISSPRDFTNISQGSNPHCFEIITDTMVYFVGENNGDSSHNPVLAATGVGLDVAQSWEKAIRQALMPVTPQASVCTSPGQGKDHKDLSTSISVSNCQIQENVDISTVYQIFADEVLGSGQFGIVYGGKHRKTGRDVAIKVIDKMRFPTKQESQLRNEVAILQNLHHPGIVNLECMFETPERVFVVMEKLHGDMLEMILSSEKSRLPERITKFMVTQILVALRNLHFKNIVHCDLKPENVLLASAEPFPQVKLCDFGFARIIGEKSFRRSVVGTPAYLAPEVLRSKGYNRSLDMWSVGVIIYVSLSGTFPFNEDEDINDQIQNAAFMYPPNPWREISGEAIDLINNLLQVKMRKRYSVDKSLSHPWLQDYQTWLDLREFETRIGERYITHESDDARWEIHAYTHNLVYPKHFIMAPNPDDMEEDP

NCI-H460 = experiment: Antiproliferative activity against human NCI-H460 cells assessed as reduction in cell viability incubated for 72 hrs by IncuCyte live-cell automated imaging analysis; settings: NCI-H460, 72 h
PANC-1 [5] = experiment: Antiproliferative activity against human PANC-1 cells assessed as reduction in cell proliferation at 5 uM measured after 48 to 144 hrs by MTT assay; format: functional, cell-based; settings: time 48-144 hrs
Method in brief: (§1)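 PANC-1 cells at 2000 cells/well, attached 4 h, then given compound at 5 µM or 0.25% DMSO vehicle. Grown 0, 48, 96 or 144 h, then MTT at 0.5 mg/mL final for 3 h, lysis in DMSO, absorbance at 550 nm. Four experiments (n=4), mean and SEM; two-way ANOVA with Dunnett's test against DMSO.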

[6] = target: Calcium/calmodulin-dependent protein kinase type II subunit alpha (Homo sapiens) (UniProt Q9UQM7); experiment: Inhibition of recombinant human full-length N-terminal GST-fused CaMK2alpha (1 to 478 residues) expressed in baculovirus expression system at 1 to 10 uM using Syntide-2 peptide as substrate measured after 10 mins by [gamma-32P]ATP by scintillation counting method; settings: dose 1-10 µM
Method in brief: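 Radiometric kinase assay in 40 µL: 50 mM Tris-HCl pH 7.4, 10 mM MgCl2, 2 mM CaCl2, calmodulin, 50 ng CAMKIIα, 2 µg Syntide-2 substrate, 25 µM ATP plus 2 µCi [γ-32P]ATP, with compounds at the indicated concentrations.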

PANC-1 [7] = experiment: Antiproliferative activity against human PANC-1 cells assessed as reduction in cell proliferation at 5 uM measured after 96 to 144 hrs by MTT assay; format: functional, cell-based; settings: time 96-144 hrs; method in brief: as §1
[8] = target: Protein kinase C delta type (Homo sapiens) (UniProt Q05655); experiment: Inhibition of recombinant human full-length N-terminal GST-fused PKCdelta (1 to 676 residues) expressed in baculovirus expression system at 1 to 10 uM using MARCKS peptide as substrate measured after 10 mins by [gamma-32P]ATP by scintillation counting method; settings: dose 1-10 µM
Method in brief: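 Radiometric PKCδ assay: 50 mM Tris-HCl pH 7.4, 10 mM MgCl2, 4 µL phosphatidylserine/PDBu vesicle stock (dried lipids resuspended in 50 mM Tris pH 7.4 and sonicated), 50 ng PKCδ, 5 µg MARCKS peptide substrate, 25 µM ATP plus 2 µCi [γ-32P]ATP.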

Chain of Protein kinase C delta type (Homo sapiens) (Q05655 whole entry, looked up, the tested form may be a part): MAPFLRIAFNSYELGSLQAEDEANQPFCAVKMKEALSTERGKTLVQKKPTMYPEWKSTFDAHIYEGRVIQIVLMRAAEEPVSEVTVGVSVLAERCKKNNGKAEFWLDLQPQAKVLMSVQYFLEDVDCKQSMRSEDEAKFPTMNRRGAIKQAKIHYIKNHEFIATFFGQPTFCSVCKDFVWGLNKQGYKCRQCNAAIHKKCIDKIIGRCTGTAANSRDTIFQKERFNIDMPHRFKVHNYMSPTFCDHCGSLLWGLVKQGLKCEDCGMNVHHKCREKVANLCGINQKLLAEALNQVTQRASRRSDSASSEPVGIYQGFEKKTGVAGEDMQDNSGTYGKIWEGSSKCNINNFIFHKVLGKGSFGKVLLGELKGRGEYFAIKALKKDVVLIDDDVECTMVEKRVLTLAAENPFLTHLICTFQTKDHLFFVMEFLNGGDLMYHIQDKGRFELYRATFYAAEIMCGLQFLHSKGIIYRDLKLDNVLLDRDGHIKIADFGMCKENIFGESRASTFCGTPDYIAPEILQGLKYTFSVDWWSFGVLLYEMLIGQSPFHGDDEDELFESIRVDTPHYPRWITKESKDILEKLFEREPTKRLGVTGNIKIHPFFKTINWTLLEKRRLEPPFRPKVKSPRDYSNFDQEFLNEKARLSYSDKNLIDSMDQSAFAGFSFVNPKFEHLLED
Chain of Calcium/calmodulin-dependent protein kinase type II subunit alpha (Homo sapiens) (Q9UQM7 whole entry, the tested form may be a part): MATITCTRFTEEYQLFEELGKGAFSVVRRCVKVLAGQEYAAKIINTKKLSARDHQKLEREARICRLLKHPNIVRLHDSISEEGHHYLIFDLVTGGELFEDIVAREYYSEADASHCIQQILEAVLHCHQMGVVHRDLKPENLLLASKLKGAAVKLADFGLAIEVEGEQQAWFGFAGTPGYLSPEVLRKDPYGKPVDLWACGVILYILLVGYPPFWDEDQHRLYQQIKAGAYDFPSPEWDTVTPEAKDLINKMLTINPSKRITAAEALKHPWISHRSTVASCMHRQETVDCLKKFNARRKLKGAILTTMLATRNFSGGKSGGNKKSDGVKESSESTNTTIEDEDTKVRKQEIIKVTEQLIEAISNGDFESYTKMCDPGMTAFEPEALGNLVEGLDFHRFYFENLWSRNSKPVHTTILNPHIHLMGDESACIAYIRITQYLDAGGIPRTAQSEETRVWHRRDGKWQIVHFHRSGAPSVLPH

SMILES | IC50 [1] [µM] | IC50 (HL-60) [µM] | IC50 (LN-229) [µM] | IC50 (Z-138) [µM] | IC50 (K562) [µM] | IC50 [2] [µM] | IC50 (CAPAN-1) [µM] | IC50 [3] [µM] | IC50 (HCT-116) [µM] | IC50 [4] [µM] | IC50 (NCI-H460) [µM] | Activity (PANC-1 [5]) | inhibition [6] | Activity (PANC-1 [7]) | inhibition [8]
CC(C)(C)n1nc(Cc2cccc3ccccc23)c2c(N)ncnc21 | 1.01 | 24.1 | > 100 | > 23.7 | > 36.3 | > 26.1 | 23 | 0.786 | > 100 | 0.616 | > 100 |  |  |  | 
Nc1ncnc2c1c(-c1c[nH]c3ccccc13)nn2CC1CCNCC1 |  | 17.9 | 80.6 | 35.3 | > 100 | 42.7 | 40.7 |  | > 100 |  | > 95.8 | inactive |  |  | 
CC[C@@H](N)CNc1ccnc(-c2cc(-c3cnn(C)c3)ccc2O)n1 | 0.016 | 1 | 0.6 | 0.7 | 2.2 | 1 | 1.8 | 0.009 | 1.7 |  | 1.9 |  |  |  | 
CC(C)(CO)Cn1nc(-c2c[nH]c3ccccc23)c2c(N)ncnc21 |  | 27.6 | 52.6 | 19.6 | 12 | 13.1 | 4.7 |  | 13.4 |  | 14 |  |  |  | 
Cn1cc(-c2nn(C(C)(C)C)c3ncnc(N)c23)c2ccccc21 |  | > 25.6 | > 78.3 | > 38.2 | > 33.7 | > 41.4 | 21.3 |  | 63 |  | 73.9 |  |  |  | 
CC(C)(C)n1nc(-c2c[nH]c3ccccc23)c2c(N)ncnc21 | 0.108 | 7.8 | 39.2 | 9.7 | 3.7 | 9.8 | 1.6 | 0.094 | 2.5 | 0.108 | 4 |  | inactive | Active | inactive
CCOc1ccc2cc(-c3nn(CC4CCN(C)CC4)c4ncnc(N)c34)ccc2n1 |  | > 100 | 45.2 | 30.4 | > 100 | 35.5 | > 100 |  | > 55.2 |  | > 100 |  |  |  | 
